{"source": "paper PMC8669655", "about": "(ACS Infectious Diseases, 2021)", "key": {"E. coli BW25113 [1]": {"tested_on": "E. coli BW25113", "experiment": "MIC assay", "assay_type": "cell-based", "conditions": "Escherichia coli", "in_short": "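Broth microdilution per CLSI in LB. Test compound serially diluted twofold from a 2× stock. Inoculum from a single blood-agar colony, grown in LB at 37 °C to OD600 0.5, diluted to 2.0 × 10^6 CFU/mL stock, then added 1:1. Plates sealed with breathable seal, incubated 20 h at 37 °C, 600 rpm. MIC read visually after brief centrifugation. Six growth and six sterility controls.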"}, "E. coli ATCC25922": {"tested_on": "E. coli ATCC25922", "experiment": "Checkerboard assay with rifampicin", "assay_type": "cell-based, Escherichia coli", "conditions": "E. coli ATCC25922 (wild-type)", "in_short": "(§1)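 Broth microdilution checkerboard in LB: serial dilutions of test compound and rifampicin combined, in triplicate. Inoculum from a single blood-agar colony, grown in LB at 37 °C to OD600 0.5, diluted to 2.0 × 10^6 CFU/mL stock, 50 μL added per 100 μL well. Sealed plates incubated 20 h, 37 °C, 600 rpm shaking. OD600 read after resuspension. FICI from MICs alone and in combination; ≤0.5 taken as synergy.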"}, "E. coli W3110": {"tested_on": "E. coli W3110", "experiment": "Checkerboard assay with rifampicin", "assay_type": "cell-based, Escherichia coli", "conditions": "E. coli W3110 (wild-type)", "in_short": "as §1"}, "E. coli 552060.1": {"tested_on": "E. coli 552060.1", "experiment": "Checkerboard assay with rifampicin", "assay_type": "cell-based, Escherichia coli", "conditions": "E. coli 552060.1 (wild-type clinical isolate)", "in_short": "as §1"}, "[2]": {"tested_on": "E. coli EQASmcr-1 (EQAS 2016 412016126)", "experiment": "Checkerboard assay with rifampicin", "assay_type": "cell-based, Escherichia coli", "conditions": "E. coli EQASmcr-1 (polymyxin-resistant)", "in_short": "as §1"}, "[3]": {"tested_on": "E. coli EQASmcr-2 (EQAS 2016 KP37)", "experiment": "Checkerboard assay with rifampicin", "assay_type": "cell-based, Escherichia coli", "conditions": "E. coli EQASmcr-2 (polymyxin-resistant)", "in_short": "as §1"}, "[4]": {"tested_on": "E. coli EQASmcr-3 (EQAS 2017 2013-SQ352)", "experiment": "Checkerboard assay with rifampicin", "assay_type": "cell-based, Escherichia coli", "conditions": "E. coli EQASmcr-3 (polymyxin-resistant), listed as pentamidine (1)", "in_short": "as §1"}, "A. baumannii ATCC17978": {"tested_on": "A. baumannii ATCC17978", "experiment": "Checkerboard assay with rifampicin", "assay_type": "cell-based, Acinetobacter baumannii", "conditions": "listed as pentamidine (1)", "in_short": "as §1"}, "K. pneumoniae ATCC13883": {"tested_on": "K. pneumoniae ATCC13883", "experiment": "Checkerboard assay with rifampicin", "assay_type": "cell-based, Klebsiella pneumoniae", "conditions": "listed as pentamidine (1)", "in_short": "as §1"}, "P. aeruginosa ATCC27853": {"tested_on": "P. aeruginosa ATCC27853", "experiment": "Checkerboard assay with rifampicin", "assay_type": "cell-based, Pseudomonas aeruginosa", "conditions": "listed as pentamidine (1)", "in_short": "as §1"}, "E. coli BW25113 [5]": {"tested_on": "E. coli BW25113", "experiment": "OM permeabilization assay using NPN", "assay_type": "cell-based, Escherichia coli", "conditions": "60 min, relative to 100 μg/mL colistin", "in_short": "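Log-phase cells (overnight LB culture diluted 50×, grown to OD600 0.5) pelleted and resuspended to OD600 1.0 in 5 mM HEPES with 20 mM glucose. Test compound serially diluted in triplicate. NPN stock (0.5 mM in acetone) diluted 12.5× in buffer and added. Fluorescence read after 60 min, ex 355 nm / em 420 nm. Uptake % = (F − buffer blank)/(colistin 100 μg/mL − blank) × 100. Compound + NPN no-cell controls included.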"}, "rat L6 muscle cell line": {"tested_on": "rat L6 muscle cell line", "conditions": "cited from earlier work"}}, "note": "Entries after “also recorded” stand apart in the source; their conditions may differ."}
{"smiles": "N=C(N)c1ccc(OCCCCCOc2ccc(C(=N)N)cc2)cc1", "note": "[compound 1, 4,4′-(Pentane-1,5-diylbis(oxy))dibenzimidamide, reference compound]", "values": [{"measurement": "MIC", "setting": "E. coli BW25113 [1]; BW25113, compound alone", "result": "≥ 200", "unit": "µg/mL"}, {"measurement": "FICI", "setting": "E. coli ATCC25922", "result": 0.313}, {"measurement": "FICI", "setting": "E. coli W3110; listed as pentamidine (1)", "result": "≤0.188"}, {"measurement": "FICI", "setting": "E. coli 552060.1", "result": 0.375}, {"measurement": "FICI", "setting": "[2]; listed as pentamidine (1)", "result": "≤0.250"}, {"measurement": "FICI", "setting": "[3]", "result": 0.375}, {"measurement": "FICI", "setting": "[4]", "result": "≤0.188"}, {"measurement": "FICI", "setting": "A. baumannii ATCC17978", "result": "≤0.125"}, {"measurement": "FICI", "setting": "K. pneumoniae ATCC13883", "result": "≤0.125"}, {"measurement": "FICI", "setting": "P. aeruginosa ATCC27853", "result": "≤0.500"}]}
{"smiles": "N=C(N)c1ccc(OCCCOc2ccc(C(=N)N)cc2)cc1", "note": "[compound 9, 4,4′-(Propane-1,3-diylbis(oxy))dibenzimidamide]", "values": [{"measurement": "MIC", "setting": "E. coli BW25113 [1]; BW25113, compound alone", "result": "≥ 200", "unit": "µg/mL"}]}
{"smiles": "N=C(N)c1ccc(OCCCCCCCOc2ccc(C(=N)N)cc2)cc1", "note": "[compound 10, 4,4′-(Heptane-1,7-diylbis(oxy))dibenzimidamide]", "values": [{"measurement": "MIC", "setting": "E. coli BW25113 [1]; BW25113, compound alone", "result": 200, "unit": "µg/mL"}]}
{"smiles": "N=C(N)c1ccc(OCCSCCOc2ccc(C(=N)N)cc2)cc1", "note": "[compound 15, 4,4′-((Thiobis(ethane-2,1-diyl))bis(oxy))dibenzimidamide]", "values": [{"measurement": "MIC", "setting": "E. coli BW25113 [1]; BW25113, compound alone", "result": "> 200", "unit": "µg/mL"}]}
{"smiles": "N=C(N)c1ccc(OCCS(=O)(=O)CCOc2ccc(C(=N)N)cc2)cc1", "note": "[compound 16, 4,4′-((Sulfonylbis(ethane-2,1-diyl))bis(oxy))dibenzimidamide]", "values": [{"measurement": "MIC", "setting": "E. coli BW25113 [1]; BW25113, compound alone", "result": "> 200", "unit": "µg/mL"}]}
{"smiles": "N=C(N)c1ccc(OCc2ccccc2COc2ccc(C(=N)N)cc2)cc1", "note": "[compound 21, 4,4′-((1,2-Phenylenebis(methylene))bis(oxy))dibenzimidamide]", "values": [{"measurement": "MIC", "setting": "E. coli BW25113 [1]; BW25113, 20 h, compound alone", "result": "> 200", "unit": "µg/mL"}, {"measurement": "NPN uptake (OM disruption), in words", "setting": "E. coli BW25113 [5]", "result": "dose-dependent increase in the fluorescent signal"}]}
{"smiles": "N=C(N)c1ccc(OCc2cccc(COc3ccc(C(=N)N)cc3)c2)cc1", "note": "[compound 22, 4,4′-((1,3-Phenylenebis(methylene))bis(oxy))dibenzimidamide]", "values": [{"measurement": "MIC", "setting": "E. coli BW25113 [1]; BW25113, 20 h, compound alone", "result": "> 200", "unit": "µg/mL"}, {"measurement": "FICI", "setting": "E. coli ATCC25922", "result": 0.094}, {"measurement": "FICI", "setting": "E. coli W3110", "result": 0.313}, {"measurement": "FICI", "setting": "E. coli 552060.1", "result": 0.250}, {"measurement": "FICI", "setting": "[2]", "result": 0.188}, {"measurement": "FICI", "setting": "[3]", "result": 0.313}, {"measurement": "NPN uptake (OM disruption), in words", "setting": "E. coli BW25113 [5]", "result": "dose-dependent increase in the fluorescent signal; also recorded: stronger effect than PMBN"}]}
{"smiles": "N=C(N)c1cccc(OCc2ccc(COc3cccc(C(=N)N)c3)cc2)c1", "note": "[compound 23b, 3,3′-[1,4-Phenylenebis(methyleneoxy)]dibenzenecarboximidamide]", "values": [{"measurement": "FICI", "setting": "E. coli ATCC25922", "result": 0.156}]}
{"smiles": "N=C(N)c1ccc(OCc2ccc3ccc(COc4ccc(C(=N)N)cc4)cc3c2)cc1", "note": "[compound 24, 4,4′-((Naphthalene-2,7-diylbis(methylene))bis(oxy))dibenzimidamide]", "values": [{"measurement": "toxicity against a rat L6 muscle cell line", "setting": "rat L6 muscle cell line", "result": "significant toxicity"}]}
